These results are taken from ChEMBL document CHEMBL3861992 (Bioorg Med Chem Lett, 2016).

Calls of active or inactive are those of the source. The calls are words filed in the database; no cut-off is given here.

For data set [1], the target named is Amyloid-beta precursor protein (Homo sapiens, UniProt P05067). The data set is described as follows: Inhibition of amyloid beta (1 to 42 residues) (unknown origin) aggregation after 24 hrs by thioflavin T fluorescence assay.
For data set [2], the target named is Microtubule-associated protein tau (Homo sapiens, UniProt P10636). The data set is described as follows: Inhibition of recombinant human TAU three-repeat microtubule-binding domain aggregation expressed in Escherichia coli after 16 hrs by thioflavin T fluorescence assay.
Data set [3] can be described thus: Plasma concentration in Sprague-Dawley rat at 50 mg/kg, po after 3 hrs by LC-MS/MS analysis. The format is ADME, organism-based. The gist of the method:
(§1)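 SD rats dosed orally at 50 mg/kg; plasma drug levels followed up to 3 h. Mean ± SD, n = 3.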

The nature of data set [4]: Tmax in mouse. In kind it is ADME, organism-based. The following applies: in vivo.
Data set [5] can be described thus: Drug uptake in Sprague-Dawley rat brain at 50 mg/kg, po after 3 hrs by LC-MS/MS analysis. The format is ADME, organism-based. The following applies: read-out: Drug uptake. The gist of the method:
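Brains collected from SD rats 3 h after a 50 mg/kg oral dose; tissue drug concentration measured per g tissue. Mean ± SD, n = 3.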

The nature of data set [6]: Drug uptake in Sprague-Dawley rat plasma at 5 mg/kg, iv up to 3 hrs by LC-MS/MS analysis. In kind it is ADME, organism-based. The following applies: in vivo. The procedure, abridged: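 SD rats given 5 mg/kg intravenously; plasma concentrations sampled up to 3 h post-dose. Mean ± SD, n = 3.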
For another data set, the system named is Mus musculus. The data set is described as follows: In vivo inhibition of human tau aggregation in JNPL3 human tau P301L transgenic mouse model assessed as reduction in amount of sarkosyl-insoluble tau in brain at 20 to 40 mg/kg/day, po for 4 weeks by ELISA. In kind it is functional, organism-based.
A short description of data set [7]: Cmax in Sprague-Dawley rat at 50 mg/kg, po after 30 mins by LC-MS/MS analysis. In kind it is ADME, organism-based. The arrangement: dose 50 mg/kg, route oral. The settings on record: in vivo. The gist of the method: as §1

Chain of Amyloid-beta precursor protein (P05067 whole entry, the tested form may be a part): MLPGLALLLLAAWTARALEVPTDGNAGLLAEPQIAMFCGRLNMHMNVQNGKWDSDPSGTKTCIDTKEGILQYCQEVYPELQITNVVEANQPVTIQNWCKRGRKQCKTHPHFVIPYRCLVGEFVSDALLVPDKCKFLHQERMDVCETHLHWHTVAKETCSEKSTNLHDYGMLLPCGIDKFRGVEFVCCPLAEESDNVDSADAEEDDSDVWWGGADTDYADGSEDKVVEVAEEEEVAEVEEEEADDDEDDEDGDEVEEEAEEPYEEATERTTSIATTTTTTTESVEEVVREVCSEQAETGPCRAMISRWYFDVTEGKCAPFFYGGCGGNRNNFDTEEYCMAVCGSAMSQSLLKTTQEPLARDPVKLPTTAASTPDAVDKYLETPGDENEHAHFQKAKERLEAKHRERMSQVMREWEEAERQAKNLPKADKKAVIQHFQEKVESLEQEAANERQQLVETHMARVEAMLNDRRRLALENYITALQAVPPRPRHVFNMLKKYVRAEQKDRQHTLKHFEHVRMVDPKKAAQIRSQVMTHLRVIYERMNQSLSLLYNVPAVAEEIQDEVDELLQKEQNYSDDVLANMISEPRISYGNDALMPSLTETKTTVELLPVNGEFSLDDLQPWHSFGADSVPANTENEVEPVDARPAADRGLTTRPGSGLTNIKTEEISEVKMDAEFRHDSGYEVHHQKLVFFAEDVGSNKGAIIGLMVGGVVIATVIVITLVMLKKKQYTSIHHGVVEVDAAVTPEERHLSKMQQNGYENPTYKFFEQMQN
Chain of Microtubule-associated protein tau (P10636 whole entry, the tested form may be a part): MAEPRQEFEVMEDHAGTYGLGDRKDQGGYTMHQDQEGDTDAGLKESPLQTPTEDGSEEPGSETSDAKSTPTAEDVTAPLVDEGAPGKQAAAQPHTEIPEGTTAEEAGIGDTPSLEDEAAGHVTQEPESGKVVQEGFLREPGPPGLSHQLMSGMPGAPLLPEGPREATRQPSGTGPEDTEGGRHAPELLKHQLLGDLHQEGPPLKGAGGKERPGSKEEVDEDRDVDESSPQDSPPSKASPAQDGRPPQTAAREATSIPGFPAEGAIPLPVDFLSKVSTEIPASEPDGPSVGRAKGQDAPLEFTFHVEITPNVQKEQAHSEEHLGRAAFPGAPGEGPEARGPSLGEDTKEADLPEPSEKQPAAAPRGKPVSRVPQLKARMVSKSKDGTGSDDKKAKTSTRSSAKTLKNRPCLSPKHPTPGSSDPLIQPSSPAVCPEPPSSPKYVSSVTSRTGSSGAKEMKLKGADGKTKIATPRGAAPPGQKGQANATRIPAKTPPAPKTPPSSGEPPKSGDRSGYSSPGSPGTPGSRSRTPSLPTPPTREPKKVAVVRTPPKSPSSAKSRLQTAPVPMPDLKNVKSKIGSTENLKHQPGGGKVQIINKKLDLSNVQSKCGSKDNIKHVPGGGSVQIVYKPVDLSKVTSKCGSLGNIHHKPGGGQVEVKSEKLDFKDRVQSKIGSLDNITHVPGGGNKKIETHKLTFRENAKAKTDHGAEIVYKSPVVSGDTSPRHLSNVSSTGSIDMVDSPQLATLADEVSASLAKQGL

Consider `COc1ccc(/C=C/C(=O)CC(=O)/C=C/c2ccc(O)c(OC)c2)cc1O`, for which the IC50 in data set [1] was determined as 2100 nM; in data set [2], 520 nM.
For `COc1cc(/C=C/C(=O)CC(=O)/C=C/c2cc(O)ccc2OC)ccc1O`, the values for the IC50 in data set [1] and in data set [2] were 1300 nM and 600 nM, respectively.
`COc1cc(OCc2ccccn2)ccc1/C=C/c1cc(/C=C/c2ccc3cc[nH]c3c2)[nH]n1`: the results for the concentration at 3 h in data set [3] and in data set [5] were 466 ng/mL and 276 ng/g, respectively. For the same molecule, the Tmax in data set [4] stood at 6 h. Also, the 50% inhibitory concentration (IC50) amounted to 1200 nM in data set [1] and 660 nM in data set [2]. For the same molecule, the Drug uptake result in data set [6] is “Active”. Moreover, the inhibition entry with Mus musculus was “Active”.
As to `COc1cc(/C=C/C(=O)CC(=O)/C=C/c2cccc(OC)c2O)ccc1O`, the IC50 in data set [1] worked out at 5400 nM; in data set [2], 690 nM.
The corresponding values for `COc1cc(/C=C/C(=O)CC(=O)/C=C/c2cccc(O)c2OC)ccc1O` are 1900 nM and 710 nM.
In the case of `COc1cc(/C=C/C(=O)CC(=O)/C=C/c2ccc(O)c(OC)c2)ccc1O` [CURCUMIN], the concentration at 3 h in data set [5] worked out at 13 ng/g.
As for `COc1cc(/C=C/C(=O)CC(=O)/C=C/c2ccc3ccccc3c2)ccc1O`, the figures for the IC50 in data set [1] and in data set [2] were 590 nM and 420 nM, respectively.
Turning to `COc1cc(/C=C/C(=O)CC(=O)/C=C/c2ccccc2)ccc1O`, the half-maximal inhibitory concentration (IC50) in data set [1] is 2200 nM; in data set [2], 1400 nM.
Consider `COc1cc(/C=C/C(=O)CC(=O)/C=C/c2cccnc2)ccc1O`, for which the IC50 in data set [1] and in data set [2] was over 10000 nM in each case.
For `COc1cc(OCc2ccccc2)ccc1/C=C/C(=O)CC(=O)/C=C/c1ccc2cc[nH]c2c1`, the IC50 worked out at 5400 nM in data set [1] and 610 nM in data set [2].
Consider `COc1cc(/C=C/C(=O)CC(=O)/C=C/c2ccc(O)cc2OC)ccc1O`, for which the figures for the IC50 in data set [1] and in data set [2] were 920 nM and 580 nM, respectively.
As to `COc1ccc(/C=C/C(=O)CC(=O)/C=C/c2ccc(O)c(OC)c2)c(O)c1`, the IC50 in data set [1] came out at 930 nM; in data set [2], 1400 nM.
With `COc1cc(O)ccc1/C=C/C(=O)CC(=O)/C=C/c1ccc2cc[nH]c2c1`, the IC50 in data set [1] was determined as 520 nM; in data set [2], 230 nM.
As to `COc1cc(O)cc(/C=C/C(=O)CC(=O)/C=C/c2ccc(O)c(OC)c2)c1`, the values for the IC50 in data set [1] and in data set [2] were 1100 nM and 320 nM, respectively.
Turning to `COc1cc(/C=C/C(=O)CC(=O)/C=C/c2ccco2)ccc1O`, the IC50 in data set [1] came to 760 nM; in data set [2], 2000 nM.
For the molecule `COc1cc(OCC2CCCO2)ccc1/C=C/C(=O)CC(=O)/C=C/c1ccc2cc[nH]c2c1` (stereo not drawn), the 50% inhibitory concentration (IC50) is 2500 nM in data set [1] and 420 nM in data set [2].
For the molecule `COc1cc(OCc2ccccn2)ccc1/C=C/C(=O)CC(=O)/C=C/c1ccc2cc[nH]c2c1`, the results for the IC50 in data set [1] and in data set [2] were 470 nM and 330 nM, respectively. For the same molecule, the concentration at 3 h in data set [5] is 1 ng/g. This molecule also came in with a Cmax in data set [7] of 5.7 ng/mL.
With `COc1cc(/C=C/C(=O)CC(=O)/C=C/c2ccc3c(c2)OCO3)ccc1O`, the IC50 in data set [1] came out at 3700 nM; in data set [2], 1200 nM.
Regarding `COc1ccc(O)c(/C=C/C(=O)CC(=O)/C=C/c2ccc(O)c(OC)c2)c1`, the IC50 in data set [1] worked out at 1800 nM; in data set [2] it was 920 nM.
With `COc1cc(/C=C/C(=O)CC(=O)/C=C/c2c(O)cccc2OC)ccc1O`, the figures for the half-maximal inhibitory concentration (IC50) in data set [1] and in data set [2] were 1600 nM and 910 nM, respectively.
On to `COc1cc(O)ccc1/C=C/C(=O)CC(=O)/C=C/c1ccc(O)cc1OC`, for which the results for the IC50 in data set [1] and in data set [2] were 4600 nM and over 10000 nM, respectively.
Regarding `COc1cc(/C=C/C(=O)CC(=O)/C=C/c2ccc3cc[nH]c3c2)ccc1O`, the IC50 came to 420 nM in data set [1] and 440 nM in data set [2].
`CN(C)c1ccc2nc3ccc(=[N+](C)C)cc-3sc2c1` [METHYLENE BLUE ANHYDROUS]: the IC50 in data set [1] turned out to be 500 nM.
As to `COc1ccc(/C=C/C(=O)CC(=O)/C=C/c2ccc3cc[nH]c3c2)c(OC)c1`, the IC50 amounted to 610 nM in data set [1] and 700 nM in data set [2].
